Screens (PubChem)
Sampled rows, rich in hits. Any-hit rate of the full collection: about 2.8%.
PAFAH1B2 FP inh: PAFAH1B2 (human) inhibition | P68402 | recombinant PAFAH1B2, FP-rhodamine activity probe, fluorescence polarization | inhibition, % at 3.39 µM | hit rate 1.2% among 340,000 | AID 492953;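 active = inhibition above the mean of all tested compounds plus 3 SD, cut at about 24% in these data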;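 also: 0% = enzyme with DMSO and 100% = wells lacking PAFAH1B2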
ARFGAP1 inhibitor: inhibits rat ARF GTPase activating protein 1. AID 651572. Arfgap1-stimulated ARF1 GTP hydrolysis, GDP FP detection. Q62848. inhibition, % at 16.5 µM. hit rate 0.26% among 360,000;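 active = inhibition above a per-plate limit, mean inhibition of low control wells plus 3 SD, cut at about 25% in these data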;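 also: 0% = DMSO wells with enzyme and 100% = wells lacking Arfgap1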
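Replicates: Single well per compound | Assay system: Truncated rat Arfgap1 GAP domain | Control set: No-Arfgap1 wells (100%) versus DMSO full-reaction wells (0%) | Times: Enzyme reaction 120 min at 25 °C after 20 min preincubation | Reagent: Human ARF1(Δ1-17)-GTP substrate | Measured by: Tracer-displacement fluorescence polarization with EDTA stop, 620/688 nm | Measure: Percent inhibition of Arfgap1-stimulated GTP hydrolysis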
pPAFAH inh: inhibitors of human plasma PAF acetylhydrolase (pPAFAH). Q13093. recombinant pPAFAH, FP-rhodamine probe fluorescence polarization. inhibition, % at 3.39 µM. hit rate 1.5% among 330,000;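 active = inhibition above the mean inhibition across the screen plus 3 SD, cut at about 25% in these data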;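 also: inhibitors block binding of the rhodamine activity-based probe so polarization drops; 0% = enzyme with DMSO and 100% = wells lacking pPAFAH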
PAFAH2 inh: inhibitors of human PAFAH2 | AID 492956 | recombinant PAFAH2, FP-rhodamine activity probe, fluorescence polarization | inhibition, % at 3.39 µM | hit rate 0.99% among 340,000 | Q99487;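 active = inhibition above the mean over all tested compounds plus 3 SD, cut at about 30% in these data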;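 also: inhibitors block probe labeling of enzyme so polarization drops; 0% = enzyme with DMSO and 100% = wells lacking PAFAH2 protein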
PAFAH1B3 inh: blocks human PAF acetylhydrolase 1B catalytic subunit 3. recombinant PAFAH1B3, FP-rhodamine probe, fluorescence polarization. hit rate 0.28% among 340,000. inhibition, % at 3.39 µM. Q15102;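 active = inhibition above the screen-wide average of all tested compounds plus 3 SD, cut at about 25% in these data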;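 also: 0% = enzyme with DMSO only and 100% = wells lacking PAFAH1B3 protein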
Target sequence (Q15102 whole entry, looked up): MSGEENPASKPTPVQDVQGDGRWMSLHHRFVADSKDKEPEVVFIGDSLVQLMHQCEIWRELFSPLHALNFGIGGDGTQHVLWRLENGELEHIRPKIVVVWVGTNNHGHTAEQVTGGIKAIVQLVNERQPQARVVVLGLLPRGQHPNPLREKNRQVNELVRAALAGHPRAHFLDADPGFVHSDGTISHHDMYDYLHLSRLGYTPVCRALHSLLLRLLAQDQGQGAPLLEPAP
ASAP1 inh: inhibitors of human ASAP1 ArfGAP activity | Q9ULH1 | inhibition, % at 16.5 µM | ASAP1-stimulated ARF1 GTP hydrolysis, GDP FP detection | hit rate 0.19% among 360,000; in the data active = inhibition above about 25%;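 also: 0% = vehicle with enzyme and substrate and 100% = no enzyme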
Target sequence (Q9ULH1 325-724 limits assumed): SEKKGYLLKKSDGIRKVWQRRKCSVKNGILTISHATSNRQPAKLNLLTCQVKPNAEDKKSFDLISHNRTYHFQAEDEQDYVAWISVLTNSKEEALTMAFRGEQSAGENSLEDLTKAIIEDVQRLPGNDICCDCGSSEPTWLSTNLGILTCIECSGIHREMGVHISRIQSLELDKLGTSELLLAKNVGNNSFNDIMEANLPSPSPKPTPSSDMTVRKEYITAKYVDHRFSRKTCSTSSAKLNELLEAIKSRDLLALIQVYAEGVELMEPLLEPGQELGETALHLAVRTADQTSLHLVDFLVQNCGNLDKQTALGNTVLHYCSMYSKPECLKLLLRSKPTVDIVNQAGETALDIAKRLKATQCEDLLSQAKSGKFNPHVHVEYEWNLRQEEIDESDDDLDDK
* marks the source's active call; other numbers are inactive results; . = no result shown.

SMILES | PAFAH1B2 FP inh | ARFGAP1 inhibitor | pPAFAH inh | PAFAH2 inh | PAFAH1B3 inh | ASAP1 inh
O=C(COC(=O)c1cccc(-n2cnnn2)c1)c1ccccc1 | -3.5 | -0.8 | 6.5 | 2.4 | 1.6 | 6.5
CCOC(=O)C1CCN(C(=O)c2sc3ncn(CC(=O)N4CCCCC4)c(=O)c3c2C)CC1 | . | -3.8 | . | . | . | 20.3
CCOC(=O)/C(C#N)=N/Nc1ccc(S(=O)(=O)N2CCc3ccccc32)cc1 | 13.0 | 9.2 | 14.7 | -0.4 | 10.0 | -4.2
CC1=NOC2(C1)N(C)c1ccccc1C2(C)C (stereo unspecified) | 9.9 | 9.6 | -3.4 | 0.2 | 5.9 | -1.5
Cc1ccc(SCCNC(=O)c2ccc(C)c(S(=O)(=O)Nc3cccc(C)c3)c2)cc1 | 20.6 | 8.6 | 29.7* | -18.2 | -5.8 | 4.3
Cc1cc(Br)cn2c(CC(C)(C)C)c(-c3cccc(Cl)c3)nc12 | . | -11.1 | . | . | . | -0.5
COc1ccccc1NC(=O)CCCCCN1C(=O)c2cccc([N+](=O)[O-])c2C1=O | 1.5 | 0.1 | 1.8 | 4.1 | -7.1 | 9.5
COc1ccc(-c2nc(-c3ccccn3)ncc2S(C)(=O)=O)cc1 | -1.8 | 2.8 | -0.6 | 8.6 | 5.7 | 5.7
Nc1ncccc1C(=O)OCC(=O)N1CCN(S(=O)(=O)c2ccc(Cl)cc2)CC1 | 24.2* | -4.3 | -4.1 | 5.1 | 6.3 | 13.2
Cc1cccc(-c2nnn3c2nc(NCCc2ccc(S(N)(=O)=O)cc2)c2ccccc23)c1 | -3.5 | 3.5 | 7.0 | -7.0 | -7.7 | -7.2
O=C(C[C@H]1C/C=C\CC[C@H](Cc2ccc(F)cc2)C(=O)OC[C@H]2CCCN2C1=O)N[C@@H](CO)Cc1ccccc1 | 6.6 | 4.4 | 26.6* | 22.6 | -2.2 | 1.9
CC(=O)Nn1cnc2c(c1=O)C1(CCCC1)Cc1ccccc1-2 | 25.2* | 15.0 | 7.2 | -1.3 | 15.8 | 4.2
CC(C)(C)[C@@H]1C=C(C(=O)O)[C@H](c2ccc(Cl)cc2)N1S(=O)(=O)c1ccccc1 | 27.2* | -1.7 | 4.8 | -0.9 | 10.4 | 1.4
Cc1ccc(NS(=O)(=O)c2cc(C(=O)NCCSc3ccc(C)cc3)ccc2C)cc1 | 15.0 | 16.1 | 14.3 | -35.6 | -15.8 | -8.7
Cc1cc(N2CCN(C(=O)c3ccco3)CC2)c2ccccc2n1 | -1.3 | 3.4 | 2.4 | 4.2 | 4.2 | 2.8
Cc1nn(-c2ncc(C(F)(F)F)cc2Cl)c(=O)n1-c1c(F)cccc1F | -1.5 | 4.9 | 30.0* | 7.0 | 8.3 | 5.9
CC(=O)N1CCSc2ccc(S(=O)(=O)Nc3ccc(C)cc3)cc21 | 8.4 | 11.8 | 24.9* | 11.9 | 2.1 | -7.3
Cc1ccc(C(=O)Nc2cccc(N3C(=O)C4CCC(C)CC4C3=O)c2)cc1 (stereo unspecified) | 2.9 | -1.6 | -5.7 | -4.4 | 1.0 | -5.4
CCc1nc2ccccc2n1CC(O)COCC1CC=CCC1 (stereo unspecified) | 0.3 | -7.6 | -3.9 | 1.2 | -5.7 | 6.9
COc1ccc(-c2csc(Nc3ccc(S(=O)(=O)Nc4cc(C)on4)cc3)n2)cc1 | 4.9 | -2.8 | 26.9* | 17.7 | -1.7 | -4.6
COc1cc(/C=C/C(=O)OCC(=O)NCC2CCCCC2)ccc1O | 3.8 | 6.6 | 27.6* | 87.6* | -0.5 | -4.1
COc1ccc(NC(=O)Nc2nnc(-c3ccccc3F)s2)cc1 | 4.4 | 11.6 | 2.9 | 0.1 | 3.9 | -1.4
CC1(C(=O)Nc2ccc3nc[nH]c3c2)CCN1C(=O)C/C=C/c1ccccc1 (stereo unspecified) | . | -2.3 | . | . | . | 2.5
Oc1ccc(N=C/C=C/c2ccc(Br)cc2)cc1-c1nc2ccccc2s1 | . | . | 52.8* | . | . | .
Oc1cccc(/C=N/Nc2cccc3cccnc23)c1 | 6.7 | 5.1 | . | 12.7 | 13.5 | -8.7
SMILES | PAFAH1B2 FP inh | ARFGAP1 inhibitor | pPAFAH inh | PAFAH2 inh | PAFAH1B3 inh | ASAP1 inh
CCOc1ccc(NS(=O)(=O)c2ccc(C(=O)N3CCC3)cc2)cc1 | 1.1 | 11.1 | 46.1* | -4.8 | 4.8 | 2.2
CCCc1nc2c(=O)n(C)c(=O)nc-2n(C)n1 | 35.6* | -9.9 | . | 60.1* | 78.5* | -15.5
C=CCC1(CC=C)CCCN1C(=O)C1CCC(=O)N(Cc2ccc(Cl)cc2)C1 (stereo unspecified) | . | -4.2 | . | . | . | 4.5
CN(C)CCNC(=O)COc1ccc(Cl)cc1Cl | 4.0 | -7.9 | -0.3 | 6.9 | 4.4 | -9.4
CCN(CC(=O)Nc1ccc(NC(C)=O)cc1)Cc1c(O)ccc2cc(Br)ccc12 | 67.8* | 6.8 | 7.6 | -3.6 | 8.3 | 7.0
Cc1ccc(Nc2c(-c3ccccn3)nc3ccc(C)cn23)cc1 | 7.9 | -2.1 | 28.1* | -3.3 | 5.4 | -11.3
CCn1c2ccccc2c2cc(NC(=O)c3ccc(=O)oc3)ccc21 | . | 7.9 | 32.5* | . | . | 7.4
Cc1nc2c(=O)[nH]c(=S)[nH]c2[nH]c1=O | 7.4 | -7.8 | . | 45.0* | 26.6* | -3.8
CCCCCCCCCS(=O)(=O)N/N=C/c1cccc([N+](=O)[O-])c1 | 28.0* | -6.5 | 21.1 | 18.0 | 10.7 | -0.8
C[C@@H]1ON(C)[C@H]2C[C@H]3c4cc(-c5cccc(F)c5)ccc4CCN3C(=O)[C@@H]12 | 6.4 | -5.6 | . | 4.7 | 4.2 | 15.6
O=C(OCc1ccc(Cl)c(Cl)c1)c1ccc[nH]1 | 5.5 | 5.9 | -1.6 | 46.6* | 4.3 | 4.9
O=C(O)c1ccc2oc(=O)c(S(=O)(=O)c3ccc(F)cc3)cc2c1 | 31.6* | -8.1 | -2.0 | 44.6* | -3.0 | -7.3
COc1ccc(NS(=O)(=O)c2cccc(C(=O)NCC3CCCO3)c2)cc1 (stereo unspecified) | 2.9 | 2.7 | 17.5 | -3.4 | 5.6 | 7.0
CCCc1nc2ccc(C(=O)OC)cn2c1Cc1cccc(F)c1 | . | 9.5 | . | . | . | -8.3
CC(C)c1ccc(S(=O)(=O)N2CCN(C(=O)c3cccc(S(=O)(=O)N4CCOCC4)c3)CC2)cc1 | 2.6 | 3.1 | . | -1.1 | 4.4 | -14.7
COc1cc(F)ccc1-c1cc(C(=O)NCc2ccc(F)cc2)[nH]n1 | . | 10.9 | . | . | . | 5.3
O=C(NCc1cccs1)c1ccc(S(=O)(=O)N2CCCCC2)cc1 | 4.3 | -4.6 | 3.3 | -5.1 | 4.7 | -20.8
CCN1CCN(C(=O)c2ccc(CSc3ccc(C)cc3)cc2)CC1 | 40.0* | 15.0 | 4.5 | 11.6 | 6.2 | 5.9
CC1CCN(S(=O)(=O)c2cnc(Cl)c(Br)c2)CC1 | 25.6* | -5.6 | 1.5 | -1.8 | -2.5 | 7.8
COc1ccc2c(c1)CC/C2=N\OC(=O)c1cccc(C)c1 | 7.8 | -1.4 | 4.0 | -3.7 | 1.0 | -10.2
OC(c1ccc(F)c(F)c1)c1nc(-c2ccc3c(c2)OCO3)cs1 (stereo unspecified) | . | 4.3 | . | . | . | -6.8
CC(C)OC(=O)NC(c1ccccc1)C(Cl)(Cl)Cl (stereo unspecified) | 24.4* | 8.7 | 3.4 | 12.7 | 1.6 | -11.4
O=C(NC1CCCCCC1)c1cc2n(n1)C(C(F)(F)F)CC(c1ccco1)N2 (stereo unspecified) | 5.0 | -9.8 | 33.5* | 5.9 | 2.8 | -10.1
